Results from ChEMBL document CHEMBL1122459, “4-(Diphenylmethyl)-1-[(imino)methyl]piperidines as gastric antisecretory agents” (J Med Chem, 1983).

Experiments:
Rattus norvegicus [1] = species: Rattus norvegicus; assay: Relative potency against atropine; format: functional
[2] = molecular target: Muscarinic acetylcholine receptor; assay: Displacement of [3H]- quinuclidinyl benzilate from rat brain Muscarinic acetylcholine receptor
[3] = Ratio between gastric emptying(GE) and acute gastric fistula(AGF); format: functional, Stomach
Rattus norvegicus [4] = assay: Antisecretory activity against acute gastric fistula(AGF) in rat when administered perorally; format: functional; details: Stomach, po
Summary of the method: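 Female Sprague-Dawley rats, 120-160 g, fasted ≥18 h; drug or vehicle (0.5% methocel) po 1 h before surgery. Under ether, fundic fistula tube inserted; first 30-min sample discarded, then two 1-h collections. Volume measured, aliquot titrated to pH 7 with 0.01 N NaOH for total acid output. ED50 = dose for 50% inhibition vs controls, least-squares regression; ≥5 rats/group, ≥3 doses.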

Rattus norvegicus [5] = assay: Anticholinergic activity against carbachol induced gastric emptying(GE) in rat when administered perorally; format: functional; details: Stomach, po
Summary of the method: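 Ten 1-mm polystyrene beads placed in stomach by tube 30 min later; carbachol 80 mcg/kg sc at 1 h post-dose; killed 15 min after. Beads left in stomach counted. ED50 = dose giving 50% inhibition of emptying vs controls, by least-squares regression; ≥5 rats/group, ≥3 dose groups.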

Rattus norvegicus [6] = assay: Anticholinergic activity against carbachol-induced gastric emptying (GE) in rat when administered perorally; details: Stomach, po
Rattus norvegicus [7] = species: Rattus norvegicus; assay: animal or person; details: Stomach, po

Structure (SMILES)	I50 [2] [nM]	Relative Potency (Rattus norvegicus [1])	Ratio [3]	ED50 (Rattus norvegicus [4]) [mg/kg]	ED50 (Rattus norvegicus [5]) [mg/kg]	ED50 (Rattus norvegicus [6]) [mg/kg]	ED50 (Rattus norvegicus [7]) [mg/kg]
CCCCCCC/N=C/N1CCC(C(c2ccccc2)c2ccccc2)CC1.O=C(O)/C=C/C(=O)O	3300	0.08	2.9	11.5	33.4		
CCCCCC/N=C/N1CCC(C(c2ccccc2)c2ccccc2)CC1.O=C(O)/C=C/C(=O)O	1900	0.13	1.8	8.34	15		
CCCCCCCCC/N=C/N1CCC(C(c2ccccc2)c2ccccc2)CC1.O=C(O)/C=C/C(=O)O	> 10000		3.74	10.8	40.4		
CCCCCCCC/N=C/N1CCC(C(c2ccccc2)c2ccccc2)CC1.O=C(O)/C=C/C(=O)O	8600	0.04	16.15	10.9	176		
CN1[C@@H]2CC[C@H]1C[C@@H](OC(=O)C(CO)c1ccccc1)C2 (stereo partly drawn) [ATROPINE]				0.64	0.35		
CN/C(=N\CCSCc1nc[nH]c1C)NC#N [CIMETIDINE]						160	7.6

Further lines, with some results ahead:

I50 [2] [nM]	Structure (SMILES)	Relative Potency (Rattus norvegicus [1])	Ratio [3]	ED50 (Rattus norvegicus [4]) [mg/kg]	ED50 (Rattus norvegicus [5]) [mg/kg]	ED50 (Rattus norvegicus [6]) [mg/kg]	ED50 (Rattus norvegicus [7]) [mg/kg]
1300	C#CC/N=C/N1CCC(C(c2ccccc2)c2ccccc2)CC1.Cl	0.19	1.48	5.4	8		
3	Cl.N=CN1CCC(C(c2ccccc2)c2ccccc2)CC1	81.7	2.53	0.34	0.86		
490	C=CC/N=C/N1CCC(C(c2ccccc2)c2ccccc2)CC1	0.51	1.27	10.4	13.2		
70	CCC(=N)N1CCC(C(c2ccccc2)c2ccccc2)CC1	3.61	0.37	54.5	20		
3800	CCCCCCCCCC/N=C/N1CCC(C(c2ccccc2)c2ccccc2)CC1	0.06	5.52	7.8	43.1		
1600	CC(C)/N=C/N1CCC(C(c2ccccc2)c2ccccc2)CC1.O=C(O)/C=C/C(=O)O	0.15	1.76	8.6	15.1		
1600	CCCC/N=C/N1CCC(C(c2ccccc2)c2ccccc2)CC1.O=C(O)/C=C/C(=O)O	0.15	1.36	7.6	10.3		
